High-throughput results from PubChem.
TCR-CD3 inh: human TCR-CD3 binding inhibition | inhibition, % at 9.4 µM | 360,000 tested, 0.37% active | TAMRA-labeled TCR probe fluorescence, biochemical; in the data active = inhibition above about 19%;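 also: recombinant mutant TCR 2C K166C tagged with TAMRA read by polarization; 0% = receptor in buffer alone and 100% = receptor with positive control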
SIAE inh: human SIAE inhibition, primary screen | Q9HAT2 | SIAE FP-Rh probe binding, fluorescence polarization | inhibition, % at 9.66 µM | 370,000 tested, 0.69% active;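 active = inhibition above a cutoff: mean of compounds within the control limits plus 3 SD of those, cut at about 17% in these data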;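 also: 0% = plate median of compound wells and 100% = probe without SIAE protein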
PAD4 inh: blocks human protein arginine deiminase 4. recombinant PAD4, RCA probe fluorescence polarization. Q9UM07. inhibition, % at 6.36 µM. 330,000 tested, 0.41% active. AID 485272;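 active = percent inhibition above a cutoff equal to the mean of all tested compounds plus 3 SD, cut at about 15% in these data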;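 also: 0% = PAD4 with RCA probe and DMSO and 100% = probe without PAD4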
mABHD4 FP: inhibitors of mouse ABHD4 | 370,000 tested, 0.54% active | inhibition, % at 8.92 µM | Q8VD66 | purified mABHD4, FP-Rh probe fluorescence polarization;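 active = inhibition exceeding the mean over every tested compound plus 3 SD, cut at about 30% in these data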;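 also: 0% = plate median of compound wells and 100% = S159A mutant with DMSO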
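System: mouse ABHD4 enzyme, wild type / Medium: HEPES pH 7.0, NaCl, Pluronic buffer / Reagent: FP-Rh activity-based fluorescent probe / Control set: S159A mutant high control, sample median low control / Detection: fluorescence polarization with parallel and perpendicular emission, 525/598 nm / Schedule: 45 min + 60 min at 25 °C / Compound dosing: 8.92 µM, single dose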
PRMT1 inh: PRMT1 (human) inhibition, primary screen; Q99873; recombinant PRMT1, activity-based probe fluorescence polarization; inhibition, % at 2.79 µM; 370,000 tested, 1.3% active;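 active = inhibition above about 21% made by adding two undisclosed values, limit read from the data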
Target sequence (Q99873 whole entry, looked up): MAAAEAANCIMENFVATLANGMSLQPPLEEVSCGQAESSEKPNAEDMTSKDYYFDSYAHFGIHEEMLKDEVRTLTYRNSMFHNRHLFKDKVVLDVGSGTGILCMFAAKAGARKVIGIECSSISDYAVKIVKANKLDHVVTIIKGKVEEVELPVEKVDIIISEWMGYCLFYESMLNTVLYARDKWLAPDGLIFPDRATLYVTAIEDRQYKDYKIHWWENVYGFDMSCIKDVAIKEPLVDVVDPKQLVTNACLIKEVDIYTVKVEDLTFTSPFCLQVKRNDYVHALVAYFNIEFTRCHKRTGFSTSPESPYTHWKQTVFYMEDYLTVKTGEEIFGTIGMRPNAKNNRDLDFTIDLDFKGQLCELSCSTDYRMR
HTRA1 inh: inhibitors of human serine peptidase HTRA1. Q92743. recombinant HTRA1, FP-rhodamine activity-based probe, fluorescence polarization. inhibition, % at 5.96 µM. 340,000 tested, 0.5% active. AID 504803; in the data active = inhibition above about 36%;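 also: 0% = enzyme with DMSO and 100% = wells lacking enzyme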
PAD4 FP conf: confirmation of human PAD4 inhibitors. 1,200 tested, 28% active. shares compounds with PAD4 inh. inhibition, % at 6.36 µM. recombinant PAD4, RCA probe fluorescence polarization;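 active = mean inhibition across replicates above the hit cutoff set by the earlier primary screen, cut at about 15% in these data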;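 also: inhibitors block active-site labeling by the probe so polarization falls; 0% = PAD4 with probe and DMSO and 100% = probe without PAD4 enzyme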
Active calls of the source: *; . = no result shown; ! = a repeat was not active. The list is not random: actives were taken first. Their share in the collection is about 2.9%.

SMILES	TCR-CD3 inh	SIAE inh	PAD4 inh	mABHD4 FP	PRMT1 inh	HTRA1 inh	PAD4 FP conf
O=C(COC(=O)c1ccc(S(=O)(=O)C(F)F)cc1)Nc1ccccc1C(=O)NC1CC1	8	1	15*	-7	-7	11	4
COc1cccc2c1C(=O)c1c(O)c3c(c(O)c1C2=O)C[C@@](O)(C(=O)CO)C[C@@H]3O[C@H]1C[C@H](N)[C@@H](O)[C@H](C)O1	.	.	56*	.	.	69*	64*
COC(=O)[C@]12C[C@H](CC(=O)NCc3cccs3)C(=O)N(CCC3=CCCCC3)C1=C[C@H](C(C)C)O[C@@H]2C1CC1	.	4	.	-3	-4	.	.
CC(=O)NC1=C(Nc2ccc(N(C)C)cc2)C(=O)c2ccccc2C1=O	8	3	17*	21	-1	30	-7
CC(C)C[C@H]1COc2ccc(Cl)cc2S(=O)(=O)N1Cc1cn(Cc2ccc(C(F)(F)F)cc2)nn1	.	-3	.	4	-2	.	.
COc1ccc(OC)c(CCNC(=O)Cn2sc3nc(C)cc(C)c3c2=O)c1	.	.	1	.	.	.	.
Cc1cc(OC(=O)c2ccccc2)n(CCC#N)n1	-4	3	40*	1	-1	6	1
Oc1ccc2ccccc2c1C=NCc1ccccc1	7	-2	19*	7	4	0	-2
CCOCCCNC(=S)N(CCO)Cc1cc2cc3c(cc2[nH]c1=O)OCCO3	7	9	23*	3	5	-1	3
Cc1nn(-c2ccccc2)c2c1C(c1ccc(Br)s1)C(C#N)=C(N)O2 (stereo not given)	.	.	.	.	.	-1	.
O=S(=O)(c1ccc(C2=CSC3=NCCN23)cc1)N1CCOCC1	-4	2	-3	7	24*	-2	.
COc1cc(/C=C2/C(=O)N(c3ccc([N+](=O)[O-])cc3)N=C2N2CCOCC2)ccc1O	-9	6	70*	-1	6	31	2
Cc1ccc(-c2csc(NC(=O)CSC3=NCCS3)n2)cc1	-1	-13	20*	-21	3	-35	16*
COC(=O)C1=C(C)NC(=O)NC1c1ccc(-c2ccc(Cl)cc2)o1 (stereo not given)	-3	7	-6	-6	4	-7	.
CCN(c1ccccc1)c1cc2ccccc2c(=O)[nH]1	5	8	16*	7	2	8	-2
COC(=O)C1=C(C)N(Cc2cccc(C(F)(F)F)c2)C(=NCc2ccc(OC)cc2)NC1c1cccc(F)c1 (stereo not given)	-5	-3	.	21	2	.	.
O=C(O)COc1cccc(/C=C2/SC(=S)N(Cc3ccccc3)C2=O)c1	3	-27	-4	-16	6	-81	.
COc1ccc(CCNC(=O)COC(=O)c2ccc(C)s2)cc1	-2	-2	81*	-3	1	0	-4
CC(C)C(C(=O)NC1CCCC1)N(CC1CCCO1)C(=O)CNS(=O)(=O)c1ccccc1 (stereo not given)	-14	1	26*	-5	4	-6	-3
Cc1sc2ncnc(Sc3nnnn3-c3ccccc3)c2c1C	9	4	28*	0	0	2	17*
O=C(Oc1cccc(-c2cnc3ccccc3n2)c1)c1ccco1	3	-3	24*	3	0	-1	19*
COc1ccc(OC)c(C2C(C#N)=C(N)Oc3c2c(C)nn3-c2ccc(C)cc2)c1 (stereo not given)	4	6	54*	8	-1	1	5
COC(=O)Nc1ccc(SCC(=O)c2cccc([N+](=O)[O-])c2)cc1	-3	8	26*	-12	69*	-7	19*
Cc1cc(C)c(S(=O)(=O)N2CCN(c3ccccc3)CC2)c(C)c1	7	4	-4	-8	2	-14	.
CC1(C)C=C2C(=NN(c3ccccc3)C(N)=C2C#N)CO1	-1	6	22*	11	3	17	56*
SMILES	TCR-CD3 inh	SIAE inh	PAD4 inh	mABHD4 FP	PRMT1 inh	HTRA1 inh	PAD4 FP conf
CC(=O)Nc1c2c3c(cccc3n(C)c1=O)C(=O)c1ccccc1-2	-1	-1	65*	-7	7	4	31*
O=C(NC1CCC1)c1ccc(C#Cc2cccc(F)c2)nc1	.	5	.	9	-1	.	.
COC(=O)c1sccc1NC(=O)c1ccc(OC)cc1OC	4	2	25*	-3	-3	-4	-4
CC1=NN(Cc2ccccc2)C(=O)C1	-4	3	71*	-1	3	7	-5
O=C1C(NC(=O)N2c3ccccc3C=Cc3ccccc32)CCCCN1Cc1cccc(C(F)(F)F)c1 (stereo not given)	.	-1	.	-14	0	.	.
CC(=O)[C@]1(O)Cc2c(O)c3c(c(O)c2[C@@H](O[C@H]2C[C@H](N)[C@H](O)[C@H](C)O2)C1)C(=O)c1ccccc1C3=O	.	.	84*	.	.	.	89*
Cc1ccc(/C=N/NC(=O)NC2CCCCC2)o1	-1	-2	-1	16	3	3	.
Cc1ccc(CN2CCN(/N=C/c3ccc(C(=O)O)cc3)CC2)cc1	5	2	5	-5	0	2	.
Cc1ccc(NS(=O)(=O)c2ccccc2Cl)c2c1CC(C)(C)O2	5	-1	-5	-1	1	-14	.
Cc1ccc2c(c1)N(C(=O)c1ccco1)C(C)(C)c1ssc(=S)c1-2	3	1	16*	5	4	2	24*
CC(=O)c1ccc(Sc2nnnn2-c2ccccc2)c([N+](=O)[O-])c1	3	4	17*	1	1	4	14
CC[n+]1c(C=C2C=C(C)OC(C)=C2)sc2ccccc21	0	-1	.	5	-2	0	.
O=C1C=C(Nc2ccc(F)cc2)c2ccccc2C1=O	1	5	40*	13	0	2	38*
CCOc1cc(N2CCOCC2)c(OCC)cc1NC(=O)c1ccc(OC)cc1	6	7	4	2	0	5	.
O=C(Oc1ccc2c3c(c(=O)oc2c1)CCCC3)c1cccs1	-4	-10	3	1	2	-17	.
CCN(C(=O)CSc1nnc(-c2cccnc2)n1Cc1ccco1)c1ccccc1C	.	1	.	7	3	.	.
Brc1ccc(-c2nc(-c3ccncc3)no2)o1	-2	-2	15*	3	-3	9	4
C#CCNC(=O)C[C@H]1C[C@@]2(C(=O)OC)C(=C[C@H](C3CCCC3)O[C@@H]2C)N(CCc2ccc(OC)c(OC)c2)C1=O	.	-3	.	4	-1	.	.
O=C(CSc1nc2c(sc3ccccc32)c(=O)n1CCO)NCc1ccco1	0	-9	0	3	10	0	.
